Source: ChEMBL document CHEMBL2203056, “Antimutagenic thio compounds from Sisymbrium officinale” (J Nat Prod, 2012)

Experiments:
[1] = Cytotoxicity against Escherichia coli WP2 (trpE65) assessed as cell viability up to 10 to 300 ug/mL after 72 hrs in presence of 1700 ug/plate methyl methane sulfonate; format: organism-based; conditions: Escherichia coli WP2 (trpE65) cells, read-out: Activity
Method in brief: (§1)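 Viability check on the antimutagenicity mixtures. Culture, mutagen (MMS 1700 μg/plate; 2AA or 2AF 25 μg/plate with S9 mix), test substance and S9 mix or 0.1 M phosphate buffer were shaken 30 min at 37 °C. Mixtures were diluted to 2 × 10^3 cells/mL, plated in top agar on nutrient agar and incubated 72 h at 37 °C. Colonies counted and compared with the solvent-only negative control.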

Escherichia coli [2] = test: Antimutagenic activity in Escherichia coli WP2 (trpE65) assessed as maximal inhibition of 2-aminofluorene-induced mutagenic effect at 10 to 300 ug/plate after 72 hrs in presence of metabolic activation system S9 by Ames test; format: functional
Method in brief: (§2)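 Preincubation Ames test with E. coli WP2 strains, from 16 h overnight cultures at 37 °C (about 2 × 10^9 bacteria/mL). Culture, mutagen, test substance (DMSO, 2% v/v vehicle) and either S9 mix (phenobarbital/β-naphthoflavone-induced rat liver) or 0.1 M phosphate buffer were shaken 30 min at 37 °C. Mutagens were MMS 1700 μg/plate without S9, and 2AA or 2AF 25 μg/plate with S9. Then top agar with 0.5 mM tryptophan on minimal agar, 72 h at 37 °C; tryptophan-independent revertants scored. Inhibition = 100 − (T/M × 100). Triplicates, at least two experiments.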

[3] = Solubility of the compound up to 110 ug/mL; format: physicochemical
Method in brief: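 Compounds dissolved in DMSO by sonication, stock up to 12 mg/mL. Insolubility in the final assay mixture judged as a precipitate visible to the unaided eye.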

Escherichia coli [4] = test: Antimutagenic activity in Escherichia coli WP2 (trpE65 deltauvrA) assessed as maximal inhibition of methyl methane sulfonate-induced mutagenic effect at 10 to 300 ug/plate after 72 hrs in absence of metabolic activation system S9 by Ames test; format: functional; method in brief: as §2
Escherichia coli [5] = test: Antimutagenic activity in Escherichia coli WP2 (trpE65 deltauvrA) assessed as maximal inhibition of 2-aminoanthracene-induced mutagenic effect at 10 to 300 ug/plate after 72 hrs in presence of metabolic activation system S9 by Ames test; format: functional; method in brief: as §2
[6] = Cytotoxicity against Escherichia coli WP2 (trpE65) assessed as cell viability up to 10 to 300 ug/mL after 72 hrs in presence of 25 ug/plate 2-aminoanthracene and metabolic activation system S9; format: ADME, organism-based; conditions: read-out: Activity
[7] = Cytotoxicity against Escherichia coli WP2 (trpE65 deltauvrApKM101) assessed as cell viability up to 10 to 300 ug/mL after 72 hrs in presence of 25 ug/plate 2-aminoanthracene and metabolic activation system S9; format: ADME, organism-based; conditions: read-out: Activity; method in brief: as §1
[8] = Cytotoxicity against Escherichia coli WP2 (trpE65 deltauvrA) assessed as cell viability up to 10 to 300 ug/mL after 72 hrs in presence of 25 ug/plate 2-aminoanthracene and metabolic activation system S9; format: ADME, organism-based; conditions: read-out: Activity; method in brief: as §1
Escherichia coli [9] = test: Antimutagenic activity in Escherichia coli WP2 (trpE65 deltauvrApKM101) assessed as maximal inhibition of methyl methane sulfonate-induced mutagenic effect at 10 to 300 ug/plate after 72 hrs in absence of metabolic activation system S9 by Ames test; format: functional; method in brief: as §2
[10] = Cytotoxicity against Escherichia coli WP2 (trpE65 deltauvrApKM101) assessed as cell viability up to 10 to 300 ug/mL after 72 hrs in presence of 25 ug/plate 2-aminofluorene and metabolic activation system S9; format: ADME, organism-based; conditions: read-out: Activity
[11] = Cytotoxicity against Escherichia coli WP2 (trpE65) assessed as cell viability up to 10 to 300 ug/mL after 72 hrs in presence of 25 ug/plate 2-aminofluorene and metabolic activation system S9; format: ADME, organism-based; conditions: read-out: Activity; method in brief: as §1
[12] = Cytotoxicity against Escherichia coli WP2 (trpE65 deltauvrA) assessed as cell viability up to 10 to 300 ug/mL after 72 hrs in presence of 1700 ug/plate methyl methane sulfonate; format: organism-based; conditions: Escherichia coli WP2 (trpE65 deltauvrA) cells, read-out: Activity; method in brief: as §1
[13] = Cytotoxicity against Escherichia coli WP2 (trpE65 deltauvrA) assessed as cell viability up to 10 to 300 ug/mL after 72 hrs in presence of 25 ug/plate 2-aminofluorene and metabolic activation system S9; format: ADME, organism-based; conditions: read-out: Activity
[14] = Cytotoxicity against Escherichia coli WP2 (trpE65 deltauvrApKM101) assessed as cell viability up to 10 to 300 ug/mL after 72 hrs in presence of 1700 ug/plate methyl methane sulfonate; format: organism-based; conditions: Escherichia coli WP2 (trpE65 deltauvrApKM101) cells, read-out: Activity; method in brief: as §1
Escherichia coli [15] = test: Antimutagenic activity in Escherichia coli WP2 (trpE65) assessed as maximal inhibition of methyl methane sulfonate-induced mutagenic effect at 10 to 300 ug/plate after 72 hrs in absence of metabolic activation system S9 by Ames test; format: functional; method in brief: as §2
Escherichia coli [16] = test: Antimutagenic activity in Escherichia coli WP2 (trpE65 deltauvrApKM101) assessed as maximal inhibition of 2-aminoanthracene-induced mutagenic effect at 10 to 300 ug/plate after 72 hrs in presence of metabolic activation system S9 by Ames test; format: functional; method in brief: as §2

SMILES | viability at 72 h [1] | inhibition (INH) (Escherichia coli [2]) | solubility [3] | inhibition (INH) (Escherichia coli [4]) | inhibition (INH) (Escherichia coli [5]) | viability at 72 h [6] | viability at 72 h [7] | viability at 72 h [8] | inhibition (INH) (Escherichia coli [9]) | viability at 72 h [10] | viability at 72 h [11] | viability at 72 h [12] | viability at 72 h [13] | viability at 72 h [14] | inhibition (INH) (Escherichia coli [15]) | inhibition (INH) (Escherichia coli [16])
CC(C)/C(=N/OS(=O)(=O)O)S[C@@H]1O[C@H](CO)[C@@H](O)[C@H](O)[C@H]1O [GLUCOPUTRANJIVIN] | 80% | 61.6% | soluble | 44.6% | 80.1% | 77% | 93% | 77% | 38.5% | 93% | 77% | 82% | 77% | 80% | 32.8% | 21.5%
CC(C)N=C=S [ISOPROPYL ISOTHIOCYANATE] | 80% | 57.9% | soluble | 45.7% | 81.9% | 77% | 93% | 77% | 32.9% | 93% | 77% | 82% | 77% | 80% | 9.7% | 18.6%
